From ChEMBL document CHEMBL4715858, “10-N-heterocylic aryl-isoxazole-amides (AIMs) have robust anti-tumor activity against breast and brain cancer cell lines and useful fluorescence properties” (Bioorg Med Chem, 2020)
The source made the active and inactive calls. The rule behind the calls is not given here.

Legend:
Quadruplex DNA [1] = experiment: Stabilization of c-myc Pu22 G4 quadruplex oligonucleotide (unknown origin) assessed as anisotropic shift at 2 equivalents of compound by NMR spectroscopy; format: nucleic-acid assay
Summary of the method: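 1H NMR titration of the c-myc Pu22 oligomer, following the G-tetrad imino hydrogen-bonding region (10.95–11.6 ppm) for anisotropic shifts.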

SNB-19 [2] = experiment: Anticancer activity against human SNB-19 cells assessed as cell growth inhibition measured after 3 to 5 days by MTT assay; format: functional, cell-based
Summary of the method: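 MTT colorimetric growth-inhibition assay in SNB-19 glioblastoma cells. IC50 obtained by fitting a logistic model to the dose-response data, as the concentration giving 50% growth inhibition relative to the DMSO control.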

MDA-MB-468 = experiment: Anticancer activity against human MDA-MB-468 cells assessed as cell growth inhibition measured after 3 to 5 days by MTT assay; format: functional, cell-based
C6 = experiment: Anticancer activity against rat C6 cells assessed as cell growth inhibition measured after 3 to 5 days by MTT assay; format: functional, cell-based
[3] = Drug uptake in human SNB-19 cells assessed as punctate localization at 500 nM incubated for 10 mins followed by compound washout twice by HCS NuclearMask staining based confocal laser scanning microscopy; format: ADME, cell-based; settings: snb-19, 10 min, 0.5 µM
Summary of the method: (§1)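 Cells plated at 20,000 cells/well and left to adhere overnight. Treatment medium was made from 5 mM DMSO stocks diluted in growth medium and applied for 10 min at growth conditions. Cells were then washed twice with PBS and fixed in 4% PFA for 10 min on ice. Imaged immediately by confocal microscopy, 60x oil objective, excitation 405 nm, emission 422 nm, with HCS NuclearMask counterstain.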

SNB-19 [4] = experiment: Induction of apoptosis in human SNB-19 cells assessed as membrane blebbing at 500 nM incubated for 10 mins followed by compound washout twice by HCS NuclearMask staining based confocal laser scanning microscopy; format: functional, cell-based; summary of the method: as §1
SNB-19 [5] = experiment: Induction of apoptosis in human SNB-19 cells assessed as organized cell death at 500 nM incubated for 10 mins followed by compound washout twice by HCS NuclearMask staining based confocal laser scanning microscopy; format: functional; summary of the method: as §1
[6] = Drug uptake in cytoplasm of human SNB-19 cells at 500 nM incubated for 10 mins followed by compound washout twice by HCS NuclearMask staining based confocal laser scanning microscopy; format: ADME, subcellular; settings: snb-19, 10 min, 0.5 µM; summary of the method: as §1
[7] = Drug uptake in nucleus of human SNB-19 cells at 500 nM incubated for 10 mins followed by compound washout twice by HCS NuclearMask staining based confocal laser scanning microscopy; format: ADME, subcellular; settings: snb-19, 10 min, 0.5 µM; summary of the method: as §1
Quadruplex DNA [8] = experiment: Stabilization of c-myc Pu22 G4 quadruplex oligonucleotide (unknown origin) at 2 equivalents of compound by circular dichroism spectral analysis; format: nucleic-acid assay
Summary of the method: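 Pu22 at 5 µM strand in 1 mM potassium phosphate pH 6, alone or with 2 equivalents compound, annealed at 90 °C for 10 min and then cooled to 4 °C overnight. CD spectra recorded 200–400 nm at 5 °C, 1 nm bandwidth, 0.2 nm step, 0.5 s per point.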

Quadruplex DNA [9] = experiment: Stabilization of c-myc Pu22 G4 quadruplex oligonucleotide (unknown origin) assessed as melting temperature at 2 equivalents of compound by thermal melting curve based analysis (reference value: 58.4 degC); format: nucleic-acid assay
Summary of the method: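 Annealed at 90 °C for 10 min, then cooled gradually to 4 °C overnight. CD melting monitored at 265 nm from 20–90 °C at 1 °C/min in 0.5 °C steps. Tm from a six-parameter logistic fit.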

## CCOC(=O)c1c(-c2c3ccccc3c(-c3ccccc3)c3ccccc23)noc1C
Quadruplex DNA [1]
  Activity: Active

## Cc1onc(-c2c3ccccc3c(-c3cccnc3)c3ccccc23)c1C(=O)Nc1cc(C(=O)N(CCCN(C)C)CCCN(C)C)n(C)c1
SNB-19 [2]
  IC50: 7.76 µM
MDA-MB-468
  IC50: 1.29 µM
C6
  IC50: > 25 µM

## Cc1onc(-c2c3ccccc3c(-c3ccccc3)c3ccccc23)c1C(=O)Nc1cc(C(=O)N(CCCN(C)C)CCCN(C)C)n(C)c1
Quadruplex DNA [1]
  Activity: Active

## Cc1onc(-c2c3ccccc3c(-c3cccc4cccnc34)c3ccccc23)c1C(=O)Nc1cc(C(=O)N(CCCN(C)C)CCCN(C)C)n(C)c1
SNB-19 [2]
  IC50: 2.03 µM
MDA-MB-468
  IC50: 1.17 µM
C6
  IC50: 6.71 µM
[3]
  Drug uptake: Active
SNB-19 [4]
  Activity: Active
SNB-19 [5]
  Activity: Active
[6]
  Drug uptake: Active
[7]
  Drug uptake: Not Active
Quadruplex DNA [8]
  Activity: Active
Quadruplex DNA [9]
  Tm: 61.7 °C
Quadruplex DNA [1]
  Activity: Active

## Cc1onc(-c2c3ccccc3c(-c3ccncc3)c3ccccc23)c1C(=O)Nc1cc(C(=O)N(CCCN(C)C)CCCN(C)C)n(C)c1
SNB-19 [2]
  IC50: 7.08 µM
MDA-MB-468
  IC50: 3.1 µM
C6
  IC50: 16.9 µM

## Cc1onc(-c2c3ccccc3c(-c3ccccn3)c3ccccc23)c1C(=O)Nc1cc(C(=O)N(CCCN(C)C)CCCN(C)C)n(C)c1
SNB-19 [2]
  IC50: > 25 µM
MDA-MB-468
  IC50: 6.34 µM
C6
  IC50: > 25 µM
